Active and inactive are the calls of the source.
How the values were obtained:
molinema dessetae [1] = test system: molinema dessetae;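 further: in vitro assay on infective-stage larvae, EC90 being the concentration lethal to 90% of larvae after 7 days of exposure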
molinema dessetae [2] = assay: Antifilarial activity against Molinema dessetae in vivo against female adult worms at a dose of 200 mg/kg subcutaneously once a day for 5 days; Inactive; format: functional, organism-based; parameters: dose 200 mg/kg
Summary of the method: (§1)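 Proechimys oris of both sexes were each infected with 200 infective larvae dissected from Aedes aegypti mosquitoes. Microfilaremia was checked, and the rodents were treated 150–180 days post-infection. Compound was given subcutaneously as a 1% carboxymethylcellulose suspension once daily for 5 consecutive days. Microfilaremia was followed for 6 weeks, then adult male and female worms were counted at autopsy. A compound was scored active if no males and ≤1.6 females were found (p = 0.12).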

molinema dessetae [3] = assay: Antifilarial activity against Molinema dessetae in vivo against male adult worms at a dose of 200 mg/kg subcutaneously once a day for 5 days; Inactive; format: functional, organism-based; parameters: dose 200 mg/kg
Summary of the method: as §1

[4] = Antifilarial activity against Molinema dessetae in vivo in Proechimys oris the natural host at a dose of 200 mg/kg subcutaneously once a day for 5 days. Value is expressed as number of infected P. oris.; format: functional; settings: route subcutaneous
Summary of the method: as §1

[5] = Effective concentration of compound necessary to kill 50% of infective larvae of Molinema dessetae after 7 days was determined in vitro; format: functional
molinema dessetae [6] = assay: Antifilarial activity against Molinema dessetae in vivo against male adult worms at a dose of 200 mg/kg subcutaneously once a day for 5 days; Active; format: functional, organism-based; parameters: dose 200 mg/kg
Summary of the method: as §1

molinema dessetae [7] = assay: Antifilarial activity against Molinema dessetae in vivo against female adult worms at a dose of 200 mg/kg subcutaneously once a day for 5 days; Active; format: functional, organism-based; parameters: dose 200 mg/kg
Summary of the method: as §1

[8] = Effective concentration of compound necessary to kill 50% of infective larvae of Molinema dessetae after 7 days was determined in vitro; Value ranges from 20-100; format: functional
Summary of the method: (§2)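 Infective larvae from the intermediate host were decontaminated and held 20 per 1.5 mL in a biphasic medium: L929 feeder layer with RPMI and fetal calf serum (90:10), plus penicillin and streptomycin. Compound solutions at several concentrations were made in DMSO, and 10 μL of each was added. After 7 days, survival was corrected by control, in duplicate runs. EC ranges are given in μM.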

molinema dessetae [9] = assay: Effective concentration of compound necessary to kill 90% of infective larvae of Molinema dessetae after 7 days was determined in vitro; Value ranges from 20-100; format: functional
Summary of the method: as §2

molinema dessetae [10] = assay: Antifilarial activity against Molinema dessetae in vivo against female adult worms at a dose of 100 mg/kg subcutaneously once a day for 5 days; Inactive; format: functional, organism-based; parameters: dose 100 mg/kg
Summary of the method: as §1

molinema dessetae [11] = assay: Antifilarial activity against Molinema dessetae in vivo against male adult worms at a dose of 100 mg/kg subcutaneously once a day for 5 days; Inactive; format: functional, organism-based; parameters: dose 100 mg/kg
Summary of the method: as §1

[12] = Antifilarial activity against Molinema dessetae in vivo in Proechimys oris the natural host at a dose of 100 mg/kg subcutaneously once a day for 5 days. Value is expressed as number of infected P. oris.; format: functional; settings: route subcutaneous
Summary of the method: as §1

[13] = Effective concentration of compound necessary to kill 50% of infective larvae of Molinema dessetae after 7 days was determined in vitro; Value ranges from 100-500; format: functional
Summary of the method: as §2

[14] = Antifilarial activity against Molinema dessetae in vivo in Proechimys oris the natural host at a dose of 10 mg/kg subcutaneously once a day for 5 days. Value is expressed as number of infected P. oris.; format: functional; settings: route subcutaneous
Summary of the method: as §1

molinema dessetae [15] = assay: Antifilarial activity against Molinema dessetae in vivo against male adult worms at a dose of 100 mg/kg subcutaneously once a day for 5 days; Active; format: functional, organism-based; parameters: dose 100 mg/kg
Summary of the method: as §1

molinema dessetae [16] = assay: Antifilarial activity against Molinema dessetae in vivo against female adult worms at a dose of 10 mg/kg subcutaneously once a day for 5 days; Inactive; format: functional, organism-based; parameters: dose 10 mg/kg
Summary of the method: as §1

molinema dessetae [17] = assay: Effective concentration of compound necessary to kill 90% of infective larvae of Molinema dessetae after 7 days was determined in vitro; Value ranges from 100-500; format: functional
Summary of the method: as §2

Compound	EC90 (molinema dessetae [1]) [µM]	Activity (molinema dessetae [2])	Activity (molinema dessetae [3])	Activity [4]	EC50 [5] [µM]	further results
C[C@@H]1O[C@H]1S(=O)(=O)N1CCOCC1	> 500	inactive	inactive	2	> 500	–
C1COCCN1 [MORPHOLINE]	> 500	–	–	–	> 500	–
Cc1ccccc1C1OC1S(=O)(=O)N1CCOCC1 (stereo not drawn)	< 20	inactive	inactive	1	< 20	–
CCN(CC)C(=O)N1CCN(C)CC1 [DIETHYLCARBAMAZINE]	> 500	–	–	2	> 500	Activity (molinema dessetae [6]): Active; Activity (molinema dessetae [7]): Active
C[C@@]1(c2ccccc2)O[C@@H]1S(=O)(=O)N1CCOCC1	> 500	inactive	inactive	2	> 500	–
CN1CCN(S(=O)(=O)C#Cc2ccccc2)CC1	< 20	inactive	inactive	1	< 20	–
O=S(=O)(/C=C/c1ccccc1)N1CCOCC1	> 500	inactive	inactive	2	> 500	–
O=S(=O)(C1OC1c1ccc(Cl)c(Cl)c1)N1CCCC1 (stereo not drawn)	–	–	–	–	–	EC50 [8]: 100 µM; EC90 (molinema dessetae [9]): 100 µM
CN1CCN(CC(=O)c2ccccc2)CC1	> 500	–	–	–	> 500	Activity (molinema dessetae [10]): inactive; Activity (molinema dessetae [11]): inactive; Activity [12]: 1
C[C@H]1O[C@H]1S(=O)(=O)N1CCOCC1	> 500	–	–	–	–	EC50 [13]: 500 µM
O=S(=O)(C#Cc1ccccc1)N1CCOCC1	< 20	–	–	2	< 20	Activity (molinema dessetae [6]): Active; Activity [14]: 2; Activity (molinema dessetae [7]): Active; Activity (molinema dessetae [15]): Active; Activity (molinema dessetae [16]): inactive; Activity [12]: 2
Cc1cccc(C2OC2S(=O)(=O)N2CCN(C)CC2)c1 (stereo not drawn)	–	–	–	–	–	EC90 (molinema dessetae [17]): 500 µM; EC50 [13]: 500 µM
CN(C)S(=O)(=O)C#Cc1ccccc1	> 500	inactive	–	2	–	EC50 [13]: 500 µM; Activity (molinema dessetae [6]): Active
O=S(=O)(C1OC1c1ccc(Cl)c(Cl)c1)N1CCOCC1 (stereo not drawn)	–	–	–	2	< 20	Activity (molinema dessetae [6]): Active; Activity (molinema dessetae [7]): Active; EC90 (molinema dessetae [9]): 100 µM
IVERMECTIN	–	–	–	–	< 20	–
Cc1ccc(C2OC2S(=O)(=O)N2CCN(C)CC2)cc1 (stereo not drawn)	–	inactive	inactive	2	–	EC90 (molinema dessetae [17]): 500 µM; EC50 [8]: 100 µM
O=S(=O)(/C=C\c1ccccc1)N1CCOCC1	> 500	–	–	–	–	EC50 [13]: 500 µM
CC1OC1S(=O)(=O)N(C)C (stereo not drawn)	–	inactive	inactive	2	–	EC90 (molinema dessetae [17]): 500 µM; EC50 [8]: 100 µM
O=[N+]([O-])c1ccc(C2OC2S(=O)(=O)N2CCOCC2)cc1 (stereo not drawn)	< 20	–	–	–	< 20	–

Compound	EC90 (molinema dessetae [1]) [µM]	Activity (molinema dessetae [2])	Activity (molinema dessetae [3])	Activity [4]	EC50 [5] [µM]	further results
C=C(CS(=O)(=O)N1CCN(C)CC1)c1ccccc1	> 500	–	–	–	–	EC50 [13]: 500 µM
O=C(CN1CCOCC1)c1ccccc1	> 500	–	–	–	> 500	Activity (molinema dessetae [10]): inactive; Activity (molinema dessetae [11]): inactive; Activity [12]: 2
CCCCCCc1ccc(C2OC2S(=O)(=O)N2CCOCC2)cc1 (stereo not drawn)	–	inactive	inactive	1	–	–
O=S(=O)(C1OC1c1ccccc1)N1CCN(c2ccccc2)CC1 (stereo not drawn)	–	–	–	–	–	Activity (molinema dessetae [10]): inactive; Activity (molinema dessetae [11]): inactive; EC50 [8]: 100 µM; Activity [12]: 2; EC90 (molinema dessetae [9]): 100 µM
CN1CCN(S(=O)(=O)/C=C/c2ccccc2)CC1	> 500	inactive	inactive	1	–	EC50 [13]: 500 µM
Cc1cccc(C2OC2S(=O)(=O)N2CCOCC2)c1 (stereo not drawn)	< 20	inactive	inactive	2	< 20	–
O=S(=O)([C@@H]1O[C@@H]1c1ccccc1)N1CCOCC1	–	inactive	inactive	2	–	EC90 (molinema dessetae [17]): 500 µM; EC50 [8]: 100 µM
CN(C)S(=O)(=O)[C@@H]1O[C@@H]1c1ccccc1	–	–	–	–	–	EC90 (molinema dessetae [17]): 500 µM; EC50 [13]: 500 µM
CN1CCN(S(=O)(=O)C2CC2c2ccccc2)CC1 (stereo not drawn)	> 500	inactive	inactive	2	–	EC50 [13]: 500 µM
CCOC(=O)N1CCN(S(=O)(=O)C2OC2c2ccccc2)CC1 (stereo not drawn)	–	inactive	inactive	2	< 20	EC90 (molinema dessetae [9]): 100 µM
CN1CCN(S(=O)(=O)CC(=O)c2ccccc2)CC1	> 500	–	–	–	> 500	–
O=C(CS(=O)(=O)N1CCOCC1)c1ccccc1	> 500	inactive	inactive	2	> 500	–
CN1CCN(S(=O)(=O)[C@@H]2O[C@@H]2c2ccccc2)CC1	–	–	–	–	–	EC90 (molinema dessetae [17]): 500 µM; Activity (molinema dessetae [10]): inactive; Activity (molinema dessetae [11]): inactive; EC50 [8]: 100 µM; Activity [12]: 2
O=S(=O)(C1OC1c1ccccc1)N1CCN(c2cccc(C(F)(F)F)c2)CC1 (stereo not drawn)	–	inactive	inactive	2	–	EC50 [8]: 100 µM; EC90 (molinema dessetae [9]): 100 µM
CN1CCNCC1 [METHYLPIPERAZINE]	> 500	–	–	–	> 500	–
O=S(=O)(C1OC1c1ccc(Cl)cc1)N1CCOCC1 (stereo not drawn)	–	inactive	inactive	2	–	EC90 (molinema dessetae [17]): 500 µM; EC50 [8]: 100 µM
O=S(=O)(C1CC1c1ccccc1)N1CCOCC1 (stereo not drawn)	–	inactive	inactive	2	–	–
CN(C)S(=O)(=O)/C=C\c1ccccc1	–	–	–	–	–	EC90 (molinema dessetae [17]): 500 µM; EC50 [13]: 500 µM
C[C@]1(c2ccccc2)O[C@@H]1S(=O)(=O)N1CCOCC1	> 500	inactive	inactive	2	> 500	–

— ChEMBL document CHEMBL1123563, “New antifilarial agents. 1. Epoxy sulfonamides and ethynesulfonamides” (J Med Chem, 1987)
